From ChEMBL document CHEMBL1149338, “Synthesis and in vitro evaluation of salvinorin A analogues: effect of configuration at C(2) and substitution at C(18)” (Bioorg Med Chem Lett, 2006)

Assays:
[1] = target: T1, Kappa-type opioid receptor (Homo sapiens, UniProt P41145); experiment: Inhibition of [3H]diprenorphine binding to human KOR expressed in CHO cells; format: cell-based
Summary of the method: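 Affinity: membranes from CHO cells stably transfected with human κ-opioid receptor; competitive inhibition of [3H]diprenorphine binding; Ki values; mean of at least three independent experiments, each in duplicate.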

[2] = target: T1, Kappa-type opioid receptor; experiment: Enhancement of [35S]GTP-gamma-S binding to human KOR expressed in CHO cells relative to U50,488H; format: functional, cell-based
[3] = target: T1, Kappa-type opioid receptor; experiment: Enhancement of [35S]GTP-gamma-S binding to human KOR expressed in CHO cells; format: functional, cell-based
[4] = target: T1, Kappa-type opioid receptor; experiment: Enhancement of [35S]GTP-gamma-S binding to human KOR expressed in CHO cells relative to U50,488H at 10 uM; format: functional, cell-based

T1 sequence (P41145 whole entry): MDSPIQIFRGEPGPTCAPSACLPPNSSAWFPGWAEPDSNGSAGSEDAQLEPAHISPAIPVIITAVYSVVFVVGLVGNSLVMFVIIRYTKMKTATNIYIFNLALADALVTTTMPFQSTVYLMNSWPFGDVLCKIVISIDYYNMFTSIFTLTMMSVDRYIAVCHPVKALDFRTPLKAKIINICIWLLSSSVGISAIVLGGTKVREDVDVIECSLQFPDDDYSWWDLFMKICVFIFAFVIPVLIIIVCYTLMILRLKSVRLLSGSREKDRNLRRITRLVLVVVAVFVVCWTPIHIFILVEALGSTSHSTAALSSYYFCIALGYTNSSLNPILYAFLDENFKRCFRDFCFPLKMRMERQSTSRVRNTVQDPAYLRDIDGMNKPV

Work on `CCNC(=O)[C@@H]1C[C@H](OC(C)=O)C(=O)[C@@H]2[C@@]3(C)C[C@@H](c4ccoc4)OC(=O)[C@H]3CC[C@]21C` yielded a Ki [1] greater than 10000 nM.

`CCNC(=O)[C@@H]1C[C@H](OC(C)=O)C(=O)[C@H]2[C@@]1(C)CC[C@H]1C(=O)O[C@H](c3ccoc3)C[C@]21C` showed a Ki [1] greater than 10000 nM.

`CNC[C@@H]1C[C@H](OC(C)=O)C(=O)[C@@H]2C3(C)C[C@@H](c4ccoc4)OC[C@H]3C(=O)C[C@@]12C` (stereo partly drawn) gave a Ki [1] greater than 10000 nM.

`CCC(=O)N(CC)[C@H]1C[C@@H](C(=O)OC)[C@]2(C)CC[C@H]3C(=O)O[C@H](c4ccoc4)C[C@]3(C)[C@H]2C1=O` was tested, and the Ki [1] was 38.1 nM, the Efficacy [2] was 100% and the EC50 [3] was 37.2 nM.

Compound `CCC(=O)N(C)[C@@H]1C[C@@H](C(=O)OC)[C@]2(C)CC[C@H]3C(=O)O[C@H](c4ccoc4)C[C@]3(C)[C@H]2C1=O` has a Ki [1] of 6.9 nM and an EC50 [3] of 12.6 nM.

`CCO[C@@H]1C[C@@H](C(=O)OC)[C@]2(C)CC[C@H]3C(=O)O[C@H](c4ccoc4)C[C@]3(C)[C@H]2C1=O` gave a Ki [1] greater than 10000 nM.

For `CCC(=O)O[C@@H]1C[C@@H](C(=O)OC)[C@]2(C)CC[C@H]3C(=O)O[C@H](c4ccoc4)C[C@]3(C)[C@H]2C1=O`, the Ki [1] was 641 nM.

With `CNC(=O)[C@@H]1C[C@H](OC(C)=O)C(=O)[C@@H]2[C@@]3(C)C[C@@H](c4ccoc4)OC(=O)[C@H]3CC[C@]21C` the Ki [1] was greater than 1000 nM.

For `COC(=O)[C@@H]1C[C@H](OC(C)=O)C(=O)[C@@H]2[C@@]3(C)C[C@@H](c4ccoc4)OC(=O)[C@H]3CC[C@]21C`, the Efficacy [2] was 88%.

For `CNC(=O)[C@@H]1C[C@H](OC(C)=O)C(=O)[C@H]2[C@@]1(C)CC[C@H]1C(=O)O[C@H](c3ccoc3)C[C@]21C`, the Efficacy [4] was 71% and the Ki [1] was 1390 nM.

`CCNC[C@@H]1C[C@H](OC(C)=O)C(=O)[C@@H]2C3(C)C[C@@H](c4ccoc4)OC[C@@H]3C(=O)C[C@@]12C` (stereo partly drawn) gave a Ki [1] greater than 10000 nM.

`COC(=O)[C@@H]1C[C@@H](OC)C(=O)[C@H]2[C@@]1(C)CC[C@H]1C(=O)O[C@H](c3ccoc3)C[C@]21C` gave a Ki [1] greater than 10000 nM.

For `COC(=O)[C@@H]1C[C@@H](N(C)C(C)=O)C(=O)[C@H]2[C@@]1(C)CC[C@H]1C(=O)O[C@H](c3ccoc3)C[C@]21C`, the Efficacy [2] was 106%.

Work on `COC(=O)[C@@H]1C[C@@H](NC(C)=O)C(=O)[C@H]2[C@@]1(C)CC[C@H]1C(=O)O[C@H](c3ccoc3)C[C@]21C` yielded a Ki [1] of 332 nM and an EC50 [3] of 339 nM.

Work on `CCC(=O)N[C@H]1C[C@@H](C(=O)OC)[C@]2(C)CC[C@H]3C(=O)O[C@H](c4ccoc4)C[C@]3(C)[C@H]2C1=O` yielded a Ki [1] of 374 nM, an Efficacy [2] of 109% and an EC50 [3] of 444 nM.

Compound `CC(=O)O[C@H]1C[C@@H](CO)[C@]2(C)CC(=O)[C@H]3CO[C@H](c4ccoc4)CC3(C)[C@H]2C1=O` (stereo partly drawn) has an Efficacy [4] of 68% and a Ki [1] of 1000 nM.

Work on `CCN[C@H]1C[C@@H](C(=O)OC)[C@]2(C)CC[C@H]3C(=O)O[C@H](c4ccoc4)C[C@]3(C)[C@H]2C1=O` yielded a Ki [1] of 65.2 nM and an EC50 [3] of 72.8 nM.

`CC(=O)O[C@H]1C[C@@H](C(=O)N(C)C)[C@]2(C)CC[C@H]3C(=O)O[C@H](c4ccoc4)C[C@]3(C)[C@H]2C1=O` showed a Ki [1] greater than 10000 nM.

`CNC[C@@H]1C[C@H](OC(C)=O)C(=O)[C@@H]2C3(C)C[C@@H](c4ccoc4)OC[C@@H]3C(=O)C[C@@]12C` (stereo partly drawn) showed a Ki [1] greater than 10000 nM.

`COC(=O)[C@@H]1C[C@H](NC(C)=O)C(=O)[C@H]2[C@@]1(C)CC[C@H]1C(=O)O[C@H](c3ccoc3)C[C@]21C` gave a Ki [1] of 149 nM and an EC50 [3] of 188 nM.

`CC(=O)O[C@H]1C[C@@H](C(=O)N(C)C)[C@]2(C)CC[C@@H]3C(=O)O[C@H](c4ccoc4)C[C@]3(C)[C@H]2C1=O` showed a Ki [1] greater than 10000 nM.

Compound `CCC(=O)N[C@@H]1C[C@@H](C(=O)OC)[C@]2(C)CC[C@H]3C(=O)O[C@H](c4ccoc4)C[C@]3(C)[C@H]2C1=O` has a Ki [1] of 117 nM, an Efficacy [2] of 102% and an EC50 [3] of 718 nM.

`CC(=O)O[C@H]1C[C@@H](CN(C)C)[C@]2(C)CC(=O)[C@@H]3CO[C@H](c4ccoc4)CC3(C)[C@H]2C1=O` (stereo partly drawn) showed a Ki [1] greater than 10000 nM.

With `CCN(C(C)=O)[C@@H]1C[C@@H](C(=O)OC)[C@]2(C)CC[C@H]3C(=O)O[C@H](c4ccoc4)C[C@]3(C)[C@H]2C1=O` the Ki [1] was 240 nM, the Efficacy [2] was 95% and the EC50 [3] was 641 nM.

`COC(=O)[C@@H]1C[C@@H](NC(C)C)C(=O)[C@H]2[C@@]1(C)CC[C@H]1C(=O)O[C@H](c3ccoc3)C[C@]21C` showed a Ki [1] of 2.3 nM and an EC50 [3] of 7.2 nM.

In the case of `CCN(C(C)=O)[C@H]1C[C@@H](C(=O)OC)[C@]2(C)CC[C@H]3C(=O)O[C@H](c4ccoc4)C[C@]3(C)[C@H]2C1=O`, the Ki [1] is reported as 27.6 nM, the Efficacy [2] is reported as 104% and the EC50 [3] is reported as 25.2 nM.

With `CC(=O)O[C@H]1C[C@@H](CN(C)C)[C@]2(C)CC(=O)[C@H]3CO[C@H](c4ccoc4)CC3(C)[C@H]2C1=O` (stereo partly drawn) the Ki [1] was greater than 10000 nM.

With `CN[C@H]1C[C@@H](C(=O)OC)[C@]2(C)CC[C@H]3C(=O)O[C@H](c4ccoc4)C[C@]3(C)[C@H]2C1=O` the Ki [1] was 328 nM, the Efficacy [2] was 82% and the EC50 [3] was 825 nM.

`COC[C@@H]1C[C@H](OC(C)=O)C(=O)[C@@H]2C3(C)C[C@@H](c4ccoc4)OC[C@H]3C(=O)C[C@@]12C` (stereo partly drawn) showed an Efficacy [4] of 70% and a Ki [1] of 769 nM.

Compound `COC(=O)[C@@H]1C[C@H](N(C)C)C(=O)[C@H]2[C@@]1(C)CC[C@H]1C(=O)O[C@H](c3ccoc3)C[C@]21C` has a Ki [1] of 168 nM, an Efficacy [2] of 110% and an EC50 [3] of 240 nM.

`CC(=O)O[C@H]1C[C@@H](CO)[C@]2(C)CC(=O)[C@@H]3CO[C@H](c4ccoc4)CC3(C)[C@H]2C1=O` (stereo partly drawn) gave a Ki [1] greater than 10000 nM.

`COC(=O)[C@@H]1C[C@@H](N)C(=O)[C@H]2[C@@]1(C)CC[C@H]1C(=O)O[C@H](c3ccoc3)C[C@]21C` gave a Ki [1] of 223 nM, an Efficacy [2] of 84% and an EC50 [3] of 1370 nM.

With `COC(=O)[C@@H]1C[C@H](N(C)C(C)=O)C(=O)[C@H]2[C@@]1(C)CC[C@H]1C(=O)O[C@H](c3ccoc3)C[C@]21C` the Ki [1] was 3.2 nM, the Efficacy [2] was 103% and the EC50 [3] was 2.4 nM.

`CCC(=O)N(C)[C@H]1C[C@@H](C(=O)OC)[C@]2(C)CC[C@H]3C(=O)O[C@H](c4ccoc4)C[C@]3(C)[C@H]2C1=O` gave a Ki [1] of 1.6 nM and an EC50 [3] of 0.75 nM.

For `CCNC[C@@H]1C[C@H](OC(C)=O)C(=O)[C@@H]2C3(C)C[C@@H](c4ccoc4)OC[C@H]3C(=O)C[C@@]12C` (stereo partly drawn), the Ki [1] was greater than 10000 nM.

For `CCCC(=O)O[C@@H]1C[C@@H](C(=O)OC)[C@]2(C)CC[C@H]3C(=O)O[C@H](c4ccoc4)C[C@]3(C)[C@H]2C1=O`, the Ki [1] was 665 nM.

`CCC(=O)N(CC)[C@@H]1C[C@@H](C(=O)OC)[C@]2(C)CC[C@H]3C(=O)O[C@H](c4ccoc4)C[C@]3(C)[C@H]2C1=O` was tested, and the Ki [1] was 376 nM, the Efficacy [2] was 96% and the EC50 [3] was 857 nM.

Compound `COC(=O)[C@@H]1C[C@H](NC(C)C)C(=O)[C@H]2[C@@]1(C)CC[C@H]1C(=O)O[C@H](c3ccoc3)C[C@]21C` has a Ki [1] of 17.6 nM and an EC50 [3] of 18.9 nM.
